Bioassay records: PubChem BioAssay, several laboratories
SF1 activator = SF-1 (human) activation | CHO-K1 Gal4-SF-1 LBD luciferase reporter; % increase over DMSO SF-1-specific signal | activation, % at 10 µM | 65,000 compounds, 1.9% hits;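 active means activation above the mean activation of all tested compounds plus 3 SD, cut at about 50% in these data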
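Test system: CHO-K1 cells co-transfected with Gal4 DBD–human SF-1 LBD, 5xGal4 luciferase reporter. Quantity: 4,000 cells per well. Compound: 10 µM only. Incubation: compound added 1 h post-seeding, 20 h exposure at 37 °C, 5% CO2. Detection: SteadyLite luciferase luminescence. Replication: one test per compound.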
MT1-MMP txn act = MT1-MMP promoter transcription activation. HT1080 MT1-MMP promoter luciferase reporter, luminescence, overnight; active compounds read high. activation factor at 10 µM. 86,000 compounds, 0.16% hits;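 active means activation factor of at least 2 for MT1-MMP transcription at 10 µM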
RORA act = activates the human nuclear receptor RORA. P35398. CHO-K1 Gal4-RORA LBD luciferase reporter, luminescence; percent increase over mock-subtracted basal signal. activation, % at 10 µM. 65,000 compounds, 1.5% hits;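 active means activation above the mean of all tested compounds plus 3 SD, cut at about 49% in these data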;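 further: 0% = DMSO-treated RORA cells and 100% = added signal equal to DMSO minus mock-transfected cells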
Target sequence (P35398 whole entry, looked up, the tested form may be a part): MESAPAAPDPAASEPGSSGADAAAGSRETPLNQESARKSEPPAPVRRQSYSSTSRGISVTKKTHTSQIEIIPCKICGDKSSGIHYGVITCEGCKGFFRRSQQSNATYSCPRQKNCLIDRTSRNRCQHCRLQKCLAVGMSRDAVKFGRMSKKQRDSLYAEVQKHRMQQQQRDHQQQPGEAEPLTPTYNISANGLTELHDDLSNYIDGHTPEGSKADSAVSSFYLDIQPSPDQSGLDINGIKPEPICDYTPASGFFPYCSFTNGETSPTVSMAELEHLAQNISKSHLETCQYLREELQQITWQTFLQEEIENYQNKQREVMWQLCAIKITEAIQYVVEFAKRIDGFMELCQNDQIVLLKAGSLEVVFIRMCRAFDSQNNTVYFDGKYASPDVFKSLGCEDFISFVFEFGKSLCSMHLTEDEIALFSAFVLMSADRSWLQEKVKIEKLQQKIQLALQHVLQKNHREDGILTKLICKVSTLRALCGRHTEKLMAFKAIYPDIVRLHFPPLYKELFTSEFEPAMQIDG
Jurkat viability = cytotoxicity toward Jurkat cells; Jurkat E6.1 viability, ATP luminescence, 48 h; inhibition, % at 4 µM; 56,000 compounds, 1.2% hits;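 active means inhibition above the mean inhibition of all tested compounds plus 3 SD, cut at about 28% in these data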
HEK293 NFkB inh = inhibitors of the PMA/ionomycin-induced NF-kB reporter in HEK293 cells. HEK-293 NF-kB luciferase reporter, luminescence. inhibition, % at 3 µM. 62,000 compounds, 0.21% hits. AID 465;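 active means inhibition above the mean of all tested compounds plus 3 SD, cut at about 40% in these data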;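 further: 0% = stimulated DMSO wells and 100% = 10 µM reference inhibitor 5653914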
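System: NF-kB luciferase reporter HEK-293 cells | Replication: Single test | Control set: DMSO vs reference inhibitor | Evaluation: % inhibition | Schedule: 1 h pretreatment, 16 h stimulation, 37 °C | Probe or stimulus: PMA with ionomycin | Compound dosing: One dose, 3 µM | Detection: Luciferase luminescence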
Starred values were filed as active, the others as inactive; . = no result given. The list is not random: actives were taken first. Their share in the collection is about 2.9%.

SMILES	SF1 activator	MT1-MMP txn act	RORA act	Jurkat viability	HEK293 NFkB inh
O=C(Nc1cccc(-c2cnc3ccccc3n2)c1)c1ccco1	55*	1	61*	-2	-8
CCCCC(=O)Nc1ccc(C(=O)Nc2ccc3c(c2)OCO3)cc1	51*	1.2	60*	-6	5
O=C(Nc1ccc(N2CCCCC2)c(Cl)c1)c1cccnc1	75*	1.7	38	33*	36
O=C(Cc1coc2ccc3ccccc3c12)N1CCc2ccccc21	.	0.9	.	.	.
Cc1ccc2c(c1)[nH]c1c(N3CCN(Cc4ccc5c(c4)OCO5)CC3)ncnc12	-22	1.1	-1	10	10
CCOc1cccc2cc(-c3csc(NC(=O)CCC(=O)N4CCN(C)CC4)n3)c(=O)oc12	-1	1.4	8	-1	16
O=C(CSc1ncn[nH]1)c1ccc2c(c1)OCCO2	24	1.4	16	3	11
CCOc1nc(C)ccc1-c1noc(-c2ccccn2)n1	9	1.2	8	2	10
CC(=NCCCn1ccnc1)c1c(-c2ccccc2)[nH]n(-c2nc3ccccc3s2)c1=O	.	1.1	.	.	.
Cc1c(C)c2c(C)[nH]nc2oc1=O	16	2.3*	-5	-1	-2
Cc1nn(-c2ccccn2)c2c1-c1nc(N3CCOCC3)ncc1CC2	.	1.3	.	.	.
CCOC(=O)CS(=O)(=O)c1nc(-c2ccccc2)cc(C(F)(F)F)n1	-44	0.9	-60	55*	4
CN(C)c1ccc(C2=NOC(CN3C(=O)c4ccccc4S3(=O)=O)C2)cc1 (stereo not drawn)	33	1.8	60*	4	-36
COC(=O)c1sccc1NC(=O)CSc1nnnn1-c1ccccc1C	.	1.1	.	.	.
Cc1cnc2cc(Cl)c(Cl)cc2n1	.	1.1	.	.	.
CCCS(=O)(=O)c1nnnn1-c1cccc(OC)c1	-58	0.1	-82	101*	34
COc1ccc(-n2c(C)nc3c(cnn3-c3ccc(C)c(C)c3)c2=O)cc1	40	1.1	65*	7	10
O=C(NCCc1ccccc1)/C(=N\O)c1ccccc1	64*	1.8	14	.	.
O=C(NCc1cccnc1)c1ccc2c(c1)OCO2	-9	1.2	-12	.	19
O=c1c2c(nc3cc(-c4ccccc4)[nH]n13)CCC2	60*	1.1	39	4	-39
O=C(Nc1nc2c(ccc3ccccc32)s1)c1ccco1	63*	2.3*	59*	-3	-9
CCc1ccc(OCC(=O)Nc2ccc(-c3nc4ccccc4o3)c(O)c2)cc1	49	1	-8	-11	-10
Clc1ccc(Nc2nc(-c3cccnc3)cs2)cc1	.	1.6	.	.	.
Cc1ccc(C(=O)Nc2ccc3c(c2)OCO3)o1	21	1.6	43	-1	-7
CCOc1ccc(-c2[nH]ncc2-c2ccc(OC)c(OC)c2)c(O)c1	20	1.2	12	92*	33
SMILES	SF1 activator	MT1-MMP txn act	RORA act	Jurkat viability	HEK293 NFkB inh
COc1ccc(-c2noc(-c3ccc(Cl)cc3)n2)cc1	28	1.2	49*	9	-12
COCCCN1C(=O)c2[nH]nc(-c3ccccc3O)c2C1c1cccc(Cl)c1 (stereo not drawn)	30	0.7	18	90*	7
COc1ccc(NC(=O)CN(c2cc(C)cc(C)c2)S(=O)(=O)c2c(C)noc2C)cc1	-17	1.1	33	-5	4
CCCc1cc(C(=O)NCc2ccccc2)no1	22	1.3	30	-1	-10
COc1nc(-c2ccccc2)ccc1-c1noc(-c2cccs2)n1	49	1.5	48	4	-1
Cc1cc(C)c2c(N)c(C(=O)Nc3nccs3)sc2n1	-21	.	46	3	-19
CC(OC(=O)C1CCN(S(=O)(=O)c2ccc(Cl)cc2)CC1)C(=O)N1CCc2ccccc21 (stereo not drawn)	.	1.2	.	.	.
COC(=O)c1ccc(NC(=O)Cc2ccccc2)cc1	71*	1.2	39	2	-12
O=S(=O)(NC1CC1)c1ccc(S(=O)(=O)N2CCCC3(CCCCC3)C2)cc1	-8	1.2	-7	6	-1
O=C(NCCN1CCOCC1)c1cc2ccccc2o1	-5	.	-3	.	18
